CSN deneddyl inh: CSN deneddylation inhibition; Purified CSN, SCF-Nedd8-OG deneddylation, fluorescence polarization; inhibition, % at 12.5 µM; actives 0.38% (n = 360,000); AID 651999;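 active means pattern-corrected inhibition above about 35%, with an unprinted fluorescence ratio check between 0.5 and 1.5, limit read from the data, passing the limit was not always enough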;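 further: 0% = enzyme with substrate and 100% = substrate without enzyme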
Target sequence (Q92905 whole entry, looked up, one chain of several): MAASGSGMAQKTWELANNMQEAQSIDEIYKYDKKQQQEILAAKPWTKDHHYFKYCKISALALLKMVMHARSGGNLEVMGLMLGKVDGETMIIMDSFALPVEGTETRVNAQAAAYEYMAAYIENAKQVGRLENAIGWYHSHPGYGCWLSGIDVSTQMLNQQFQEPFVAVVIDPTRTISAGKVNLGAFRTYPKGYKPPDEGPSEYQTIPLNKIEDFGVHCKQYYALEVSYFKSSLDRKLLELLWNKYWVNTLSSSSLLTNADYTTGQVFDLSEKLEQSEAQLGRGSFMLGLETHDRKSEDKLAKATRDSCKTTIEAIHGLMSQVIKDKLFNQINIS
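Test system: purified human Csn5 enzyme expressed in HEK293T cells. Amount: 0.24 nM enzyme. Reagent: SCFSkp2-Nedd8OG substrate at 10 nM final. Schedule: 90 min incubation of compound, enzyme and substrate at room temperature. Detection: fluorescence polarization. Read-out: % inhibition of substrate cleavage by Csn5.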
SUMO1-SIM PPI: alters human SUMO1 binding to SIM partners; actives 0.33% (n = 360,000); P63165; AID 602429; SUMO1 binding to a labelled peptide, TR-FRET, 1 h; inhibition, % at 20 µM; in the data active means inhibition above about 37%
Target sequence (P63165 whole entry, looked up): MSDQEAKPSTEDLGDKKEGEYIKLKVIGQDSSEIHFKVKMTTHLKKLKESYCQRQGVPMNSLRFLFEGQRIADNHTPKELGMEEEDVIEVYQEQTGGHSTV
DNMT1 inh: inhibitors of human DNMT1 | P26358 | DNMT1 molecular beacon, Hinp1I cleavage, fluorescence | inhibition (reported as % activation of signal), % at 10 µM | actives 0.83% (n = 360,000); in the data active means inhibition above about 50%
MT1-MMP act inh: MT1-MMP (human) activation inhibition. GFP/RFP ratio change, % at 20 µM. AID 651647. HT1080 RFP-PRO-GFP cells, GFP/RFP ratio fluorescence, overnight; percent of plate control window, DMSO zero. actives 0.061% (n = 360,000). P50281;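 active means GFP/RFP ratio change of at least 30% with cell ATP level not reduced by more than half and red fluorescence within 50% of control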
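Test system: HT1080 RFP-PRO-GFP cells; Benchmarks: DMSO and RFP-L50D-GFP cell wells; Timing: cells overnight before dosing, compound overnight, 37 °C, 5% CO2; Compound: one 20 µM compound dose with 1% DMSO; Read-out: GFP/RFP fluorescence ratio.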
Rpn11 block: blocks the human proteasome subunit Rpn11. actives 0.59% (n = 360,000). AID 588493. inhibition, % at 20 µM. O00487. human 26S proteasome, Ub4-pepOG fluorescence polarization; 20S core pre-blocked with epoxomicin;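 active means inhibition at 20 µM, scaled to each plate's controls, above about 33%, limit read from the data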
SKN-1 inh: blocks SKN-1 activity in C. elegans. C. elegans VP596 Pgst-4::GFP/RFP ratio, acrylamide-induced, 24 h. inhibition, % at 21.8 µM. actives 0.49% (n = 360,000);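 active means interference check ratio from 0.5 to 1.5 plus GFP to RFP signal ratio inhibition reaching or exceeding a fixed threshold, cut at about 30% in these data, passing the limit was not always enough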
Starred values were filed as active, the others as inactive. Compounds with a hit are over-represented: about 2.3% of the library has one in this group of screens.

COc1cccc(Nc2c(Nc3cccc(OC)c3)c(=O)c2=O)c1 was read as CSN deneddyl inh 14, SUMO1-SIM PPI 16, DNMT1 inh 67*, MT1-MMP act inh -3 and SKN-1 inh 11.
For CCCCN(C)C(=O)c1ccc(Nc2nc(C(N)COCc3ccccc3)cs2)nc1 (stereo unspecified) the results were CSN deneddyl inh 2, SUMO1-SIM PPI 0, DNMT1 inh -7, MT1-MMP act inh -4, Rpn11 block 27 and SKN-1 inh 9.
CN1CCN(Cc2cc(=O)oc3cc4c(cc23)CCC4)CC1 was read as CSN deneddyl inh 5, SUMO1-SIM PPI -2, DNMT1 inh 5, MT1-MMP act inh -5, Rpn11 block -5 and SKN-1 inh -7.
Screening CN(C(=S)NC(=O)c1ccccc1)C1CCCCC1 returned CSN deneddyl inh 46*, SUMO1-SIM PPI 6, DNMT1 inh -1, MT1-MMP act inh 8, Rpn11 block -9 and SKN-1 inh 5.
`C=CCSc1ncc(-c2ccccc2)cn1` gave CSN deneddyl inh -10, SUMO1-SIM PPI 2, DNMT1 inh 0, MT1-MMP act inh 6, Rpn11 block -7 and SKN-1 inh 73*.
For CC(C)C[C@H]1COc2cccc(N3CCSCC3)c2S(=O)(=O)N1 the results were CSN deneddyl inh -2, SUMO1-SIM PPI 5, MT1-MMP act inh 2 and SKN-1 inh 2.
`Cc1cc(/C=C(\C#N)C(=O)Nc2ccc(F)cc2)c(C)n1-c1ccc(N2CCOCC2)c([N+](=O)[O-])c1` gave CSN deneddyl inh -4, SUMO1-SIM PPI -7, DNMT1 inh -1, MT1-MMP act inh 4, Rpn11 block 2 and SKN-1 inh 38*.
Screening CCOc1ccccc1C(=O)NC(C(=O)OCn1nnc2ccccc2c1=O)C(C)C (stereo unspecified) returned CSN deneddyl inh 15, SUMO1-SIM PPI 3, DNMT1 inh 1, MT1-MMP act inh 5, Rpn11 block -6 and SKN-1 inh 4.
For O=[N+]([O-])c1ccc(/C=N/NC(=S)Nc2ccccc2)o1 the results were CSN deneddyl inh -2, SUMO1-SIM PPI -23, DNMT1 inh -20, MT1-MMP act inh 3, Rpn11 block 5 and SKN-1 inh 14.
`CC(C)CNC(=O)COC(=O)c1c2c(nc3ccccc13)/C(=C\c1cccs1)CC2` gave CSN deneddyl inh 9, SUMO1-SIM PPI -8, DNMT1 inh -1, MT1-MMP act inh -4, Rpn11 block 17 and SKN-1 inh 15.
`CCC(C)(C)n1nnnc1C(C(C)C)N(CCCO)Cc1cc2cc(C)ccc2[nH]c1=O` (stereo unspecified) gave CSN deneddyl inh 1, SUMO1-SIM PPI -1, DNMT1 inh -2, MT1-MMP act inh -5, Rpn11 block -5 and SKN-1 inh 44*.
Screening COC(=O)c1c(-c2ccccc2)noc1-c1ccccc1 returned CSN deneddyl inh -6, SUMO1-SIM PPI 1, DNMT1 inh -1, MT1-MMP act inh -3, Rpn11 block 0 and SKN-1 inh 45*.
For CC(=O)Nc1cccc(-c2cc(NC(C)=O)c3ncc(-c4ccc(C(C)=O)cc4)n3c2)c1 the results were CSN deneddyl inh 2, SUMO1-SIM PPI -11, DNMT1 inh -8, MT1-MMP act inh -1, Rpn11 block 0 and SKN-1 inh -1.
Screening CC1(C(=O)Nc2cccc(OC(F)(F)F)c2)Cc2c(-c3cccc(C(N)=O)c3)ccnc2O1 (stereo unspecified) returned CSN deneddyl inh 0, SUMO1-SIM PPI 6, DNMT1 inh -5, MT1-MMP act inh -2, Rpn11 block 2 and SKN-1 inh 9.
COc1ccc2[nH]c3nc(SCc4nnc(-c5ccc(C)cc5)o4)nnc3c2c1 was read as CSN deneddyl inh 8, SUMO1-SIM PPI -1, DNMT1 inh 56*, MT1-MMP act inh 2, Rpn11 block 1 and SKN-1 inh -7.
Screening CCN(CC)S(=O)(=O)c1ccc(N2CCOCC2)c(NC(=O)c2c3c(nc4ccccc24)CCC3)c1 returned CSN deneddyl inh 3, SUMO1-SIM PPI -2, DNMT1 inh 65*, MT1-MMP act inh -2, Rpn11 block -17 and SKN-1 inh 3.
C=CCN(c1nc(C)cc(OC)n1)S(=O)(=O)c1ccccc1 was read as CSN deneddyl inh 1, SUMO1-SIM PPI 1, DNMT1 inh -3, MT1-MMP act inh 3, Rpn11 block 3 and SKN-1 inh 10.
For O=C(C1CCN(S(=O)(=O)Cc2ccccc2)CC1)N1CCN(c2ncccn2)CC1 the results were CSN deneddyl inh 101*, SUMO1-SIM PPI 20, DNMT1 inh -13, MT1-MMP act inh 5, Rpn11 block -6 and SKN-1 inh 11.
For CC1=C(C(=O)N2CCCCCC2)CC(CC(=O)NC2CCCCC2)C(=O)N1Cc1ccccc1 (stereo unspecified) the results were CSN deneddyl inh 117*, SUMO1-SIM PPI 4, DNMT1 inh 6, MT1-MMP act inh 1, Rpn11 block 12 and SKN-1 inh -17.
For CSc1c(C#N)c(N)c(C#N)c2c1COC(C)(C)C2 the results were CSN deneddyl inh -2, SUMO1-SIM PPI -5, DNMT1 inh -10, MT1-MMP act inh -2, Rpn11 block 6 and SKN-1 inh 41*.
`CC(=O)NC(Cc1ccc(F)cc1)C(=O)N1CCN(C(=O)NCc2ccccc2)CC1` (stereo unspecified) gave CSN deneddyl inh 1, SUMO1-SIM PPI -1, DNMT1 inh -1, MT1-MMP act inh 10, Rpn11 block 1 and SKN-1 inh 49*.
For Cc1cnc(C=NNC(N)=S)c2cccc(N)c12 the results were CSN deneddyl inh 39, SUMO1-SIM PPI 107*, DNMT1 inh 114*, MT1-MMP act inh 3, Rpn11 block -4 and SKN-1 inh 2.
For COc1ccc(C(O)c2nc(-c3ccc4ccccc4c3)cs2)cc1 (stereo unspecified) the results were CSN deneddyl inh -6, SUMO1-SIM PPI -10, DNMT1 inh 8, MT1-MMP act inh -6, Rpn11 block 2 and SKN-1 inh 6.
CCOc1ccc2c(CC)cc(=O)oc2c1OCC was read as CSN deneddyl inh 1, SUMO1-SIM PPI -1, DNMT1 inh -1, MT1-MMP act inh 13, Rpn11 block 3 and SKN-1 inh 7.
For Cc1cc(C)n(CCNC(=O)[C@H]2O[C@@H](n3cnc4c(N)ncnc43)[C@H](O)[C@@H]2O)n1 the results were CSN deneddyl inh 0, SUMO1-SIM PPI 5, DNMT1 inh 3, MT1-MMP act inh 0, Rpn11 block -7 and SKN-1 inh -7.

High-throughput results deposited in PubChem by Sanford-Burnham Center for Chemical Genomics.
